Among the data in ChEMBL document CHEMBL5033990, “Novel Aryl-Substituted Pyrimidones as Inhibitors of 3-Mercaptopyruvate Sulfurtransferase with Antiproliferative Efficacy in Colon Cancer” (J Med Chem, 2021) are IC50, Activity and inhibition values, retold here.

Test [1] is described as follows: Inhibition of recombinant human 3-MST expressed in Escherichia coli assessed as inhibition of H2S generation using 3-MP as substrate preincubated with enzyme for 1 hr followed by incubation with substrate for 1 hr by AzMC probe based fluorescence analysis. In short, it runs like this:
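Same 3-MST/3-MP/AzMC assay, 1 h preincubation then 1 h kinetic read, at 3, 10, 30, 100 and 300 μM (final DMSO 0.3%). Run for compounds inhibiting at least 60% at 100 μM. Three experiments in triplicate. IC50 from nonlinear fit of data taken between min 20 and 40 of the 60 min read.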

Test [2] deals with CT26. The experiment in a line: Antiproliferative activity against mouse CT26 cells assessed as inhibition of cell proliferation measured after 48 hrs by IncuCyte live-cell imaging assay. Format: functional, cell-based. Conditions: CT26, 48 h.
The subject of test [3] is MC-38. Briefly: Antiproliferative activity against mouse MC38 cells assessed as inhibition of cell proliferation measured after 48 hrs by IncuCyte live-cell imaging assay. The conditions noted are these: MC-38, 48 h. In kind it is functional, cell-based.
For test [4], the system named is CT26. The experiment in a line: Antiproliferative activity against mouse CT26 cells assessed as inhibition of cell proliferation measured after 24 hrs by MTT assay. In kind it is functional, cell-based. The conditions noted are these: CT26, 24 h.
The test system of test [5] is MC-38. The experiment in a line: Antiproliferative activity against mouse MC38 cells assessed as inhibition of cell proliferation measured after 24 hrs by MTT assay. The conditions noted are these: MC-38, 24 h. Format: functional, cell-based. (Tetrazolium dyes change colour on reduction, which living cells bring about.)
The subject of test [6] is MC-38. Briefly: Antitumor activity against mouse MC38 cells xenografed in C57BL/6 mouse assessed as reduction in tumor growth at 20 mg/kg, ip administered daily for 2 weeks by caliper analysis. Format: functional, organism-based.
The species named for test [7] is Homo sapiens. The experiment in a line: Inhibition of recombinant human 3-MST expressed in Escherichia coli assessed as inhibition of H2S generation using 3-MP as substrate at 100 uM preincubated with enzyme for 1 hr followed by incubation with substrate for 1 hr by AzMC probe based fluorescence analysis. The conditions noted are these: time 2.0 hrs. In short, it runs like this:
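Human recombinant 3-MST, 3 μg/well, in 50 mM Tris-HCl pH 8 preincubated 1 h at 37 °C with compound at 100 μM (from 100 mM DMSO stock). Then 2 mM 3-MP (no extra sulfur acceptor) and 10 μM AzMC added. Fluorescence read kinetically 1 h at 37 °C, ex 365/em 450 nm. Percent inhibition, mean of three replicates.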

Test [8] has as its system CT26. The experiment in a line: Inhibition of 3-MST in mouse CT26 cells assessed as inhibition of H2S generation at 300 uM incubated for 4 hrs by AzMC probe based fluorescence analysis. Format: cell-based. In short, it runs like this:
(§1)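 Cells seeded at 60,000/well in 8-well chambers and allowed to adhere overnight. Exposed to 300 μM compound for 4 h, then supernatant replaced with 1 mM AzMC in HBSS plus glucose for 1 h. Fluorescence imaged by microscopy; mean pixel intensity expressed as percent of control.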

Test [9] has as its system MC38. The experiment in a line: Inhibition of 3-MST in mouse MC38 cells assessed as inhibition of H2S generation at 300 uM incubated for 4 hrs by AzMC probe based fluorescence analysis. In kind it is cell-based. The method in brief: as §1
Test [10] has as its system Mus musculus. The experiment in a line: Antitumor activity against mouse MC38 cells xenografed in C57BL/6 mouse assessed as euthanasia rate at 20 mg/kg, ip administered daily for 2 weeks and measured on day 32 (reference value: 75%). Format: functional, MC-38. Conditions: time 32 day.

The source made the active and inactive calls. The calls are words filed in the database; no cut-off is given here.

One may read the IC50 as the point on the concentration scale where inhibition reaches its midpoint. As usually defined, the inhibition is the relative decrease from the control value, in per cent. With `Cc1cc(=O)[nH]c(SCC(=O)c2cccc3ccccc23)n1`, the IC50 in [1] worked out at 15.6 µM; in test [2] it was 207 µM; in [3] it was 101 µM; in test [4] it was 243 µM; in [5] it was 221 µM. Besides, the outcome in test [6] was inactive. Further, in test [7], the inhibition was found to be 68%. The inhibition result in [8] and in test [9] was “Active” throughout. Further, the Activity in [10] worked out at 67%.
